The values that follow come from ChEMBL document CHEMBL1681705, “Optimisation of ITK inhibitors through successive iterative design cycles” (Bioorg Med Chem Lett, 2011).

The structures appear in SMILES notation.

For series [1], the system named is Mus musculus. Briefly: Antiinflammatory activity in BALB/c mouse assessed as inhibition of monoclonal anti-CD3-induced IL-2 production at 10 mg/kg, po administered 1 hr before monoclonal anti-CD3 challenge measured after 2 hrs by ELISA relative to control. It counts as functional. A digest of the protocol:
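Female BALB/c mice (~20 g) dosed orally at 10 mg/kg, 1 h before iv anti-CD3 monoclonal antibody (clone 145-2C11, 10 µg/kg). Vehicle (saline) plus antibody group served as positive control. Plasma IL-2 determined from heart-puncture blood 2 h after stimulation, under anaesthesia. Inhibition expressed relative to vehicle; n = 8 mice/group.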
A general note: An ELISA detects its analyte on a solid surface through an enzyme-linked reagent.

Series [2] in a line: Solubility of the compound. In kind it is physicochemical.
In series [3] the test system is Mus musculus. The experiment in a line: Antiinflammatory activity in iv dosed BALB/c mouse assessed as inhibition of monoclonal anti-CD3-induced IL-2 production administered 10 min before monoclonal anti-CD3 challenge measured after 2 hrs by ELISA.
In series [4] the test system is Mus musculus. Briefly: Antiinflammatory activity in BALB/c mouse assessed as inhibition of monoclonal anti-CD3-induced IL-2 production at 10 mg/kg, iv administered 10 min before monoclonal anti-CD3 challenge measured after 2 hrs by ELISA. The settings on record: BLD = below limit of detection.
Series [5] is described as follows: Inhibition of ROCK1 at 1 uM.
Series [6] deals with Serine/threonine-protein kinase PAK 2 (Homo sapiens) (UniProt Q13177). The experiment in a line: Inhibition of PAK2 at 0.1 uM; values are per cent of control.
In series [7] the target is T1, Ephrin type-B receptor 3 (Homo sapiens) (UniProt P54753).
T1 sequence (whole entry): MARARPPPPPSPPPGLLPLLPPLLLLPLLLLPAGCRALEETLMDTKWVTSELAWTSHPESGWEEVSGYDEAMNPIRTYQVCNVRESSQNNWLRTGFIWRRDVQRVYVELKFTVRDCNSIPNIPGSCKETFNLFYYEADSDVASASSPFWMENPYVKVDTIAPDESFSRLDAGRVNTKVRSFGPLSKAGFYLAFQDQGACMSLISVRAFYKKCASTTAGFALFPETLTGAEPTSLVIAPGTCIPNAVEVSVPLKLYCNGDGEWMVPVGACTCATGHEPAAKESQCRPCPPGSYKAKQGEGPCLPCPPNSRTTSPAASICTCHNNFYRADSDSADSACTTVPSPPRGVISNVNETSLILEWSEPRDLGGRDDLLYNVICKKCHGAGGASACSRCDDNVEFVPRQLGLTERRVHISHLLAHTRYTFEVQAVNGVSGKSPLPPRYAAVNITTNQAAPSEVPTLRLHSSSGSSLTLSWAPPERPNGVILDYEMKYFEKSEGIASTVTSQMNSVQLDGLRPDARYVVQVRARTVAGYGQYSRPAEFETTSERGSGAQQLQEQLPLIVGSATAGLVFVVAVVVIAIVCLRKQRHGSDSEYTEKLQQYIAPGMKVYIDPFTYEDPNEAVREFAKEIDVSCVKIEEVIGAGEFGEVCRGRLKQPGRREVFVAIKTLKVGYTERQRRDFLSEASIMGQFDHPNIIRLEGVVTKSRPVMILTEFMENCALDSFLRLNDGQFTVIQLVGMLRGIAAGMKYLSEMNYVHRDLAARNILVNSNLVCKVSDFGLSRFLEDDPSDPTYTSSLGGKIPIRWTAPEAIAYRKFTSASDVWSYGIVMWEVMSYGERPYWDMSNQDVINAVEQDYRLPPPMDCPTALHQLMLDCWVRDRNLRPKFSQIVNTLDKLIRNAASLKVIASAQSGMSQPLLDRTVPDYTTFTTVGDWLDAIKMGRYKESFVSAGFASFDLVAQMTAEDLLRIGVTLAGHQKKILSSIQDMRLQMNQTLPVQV
Briefly: Inhibition of EphB3 at 0.1 uM; values are per cent of control.

Sequence of Serine/threonine-protein kinase PAK 2 (Homo sapiens) (Q13177 whole entry): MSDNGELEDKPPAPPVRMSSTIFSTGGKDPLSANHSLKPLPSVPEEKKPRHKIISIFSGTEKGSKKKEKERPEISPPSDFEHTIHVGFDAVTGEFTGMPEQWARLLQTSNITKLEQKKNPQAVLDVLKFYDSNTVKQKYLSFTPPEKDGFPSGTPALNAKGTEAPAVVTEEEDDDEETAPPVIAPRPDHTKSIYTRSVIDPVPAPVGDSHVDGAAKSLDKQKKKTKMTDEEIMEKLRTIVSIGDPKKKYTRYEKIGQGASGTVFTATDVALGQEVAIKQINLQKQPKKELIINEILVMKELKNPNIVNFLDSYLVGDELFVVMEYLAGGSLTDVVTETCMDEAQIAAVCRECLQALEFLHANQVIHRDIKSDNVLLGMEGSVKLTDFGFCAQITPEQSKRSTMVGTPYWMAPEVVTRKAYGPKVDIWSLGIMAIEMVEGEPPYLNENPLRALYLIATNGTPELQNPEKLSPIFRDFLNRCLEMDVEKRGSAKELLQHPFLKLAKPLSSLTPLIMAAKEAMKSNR

As a reminder, the inhibition in vivo is the percentage by which the read-out fell short of the control. Broadly, the ED50 is the dose that gives a 50% effect, or the effect in half of the subjects. Usually inhibition stands for the drop in the measured response relative to a control, in per cent. With `Cc1ccc2cc(-c3n[nH]c4ccc(NC5CCNC5)cc34)[nH]c2c1` (stereo not drawn), the inhibition in vivo at 10 mg/kg with Mus musculus [1] is more than 80%. The solubility result in series [2] was “soluble”. In the series with Mus musculus [3], the median effective dose (ED50) turned out to be 2.1 mg/kg and the inhibition entry was “Dose-dependent effect”. Further, the inhibition entry in the series with Mus musculus [4] is “BLD”.
The term residual activity denotes the signal under treatment as a percentage of the control signal. Compound `Cc1ccc2cc(-c3n[nH]c4ccc(NC5CCN(Cc6ccccc6)CC5)cc34)[nH]c2c1` had an inhibition in series [5] of 45%. For the same compound, the residual activity in series [6] was 93%; in series [7], 127%.
